Source: ChEMBL document CHEMBL1135770, “Synthesis and transporter binding properties of 3beta-[4'-(phenylalkyl, -phenylalkenyl, and -phenylalkynyl)phenyl]tropane-2beta-carboxylic acid methyl esters: evidence of a remote phenyl binding domain on the dopamine transporter” (J Med Chem, 2002)

Legend:
[1] = target: Sodium-dependent dopamine transporter (Rattus norvegicus, UniProt P23977); assay: 50% Inhibition against dopamine transporter (DAT) in rat striatal tissue by displacing [3H]WIN-35428 radioligand; format: tissue-based, Striatum
In short: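 Competition binding with 0.5 nM [³H]WIN35,428 as final radioligand concentration.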

[2] = target: T1, Norepinephrine transporter (Rattus norvegicus, UniProt Q9WTR4); assay: Tested for the binding affinity towards Norepinephrine transporter in rat cerebral cortex by displacing [3H]nisoxetine radioligand; format: tissue-based
In short: (§1)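 Competition binding with 0.5 nM [³H]nisoxetine as final radioligand concentration.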

[3] = target: T2, Sodium-dependent serotonin transporter (Rattus norvegicus, UniProt P31652); assay: 50% Inhibition against Serotonin transporter in rat midbrain tissue by displacing [3H]paroxetine radioligand; format: tissue-based
In short: (§2)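 Competition binding with 0.2 nM [³H]paroxetine as final radioligand concentration.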

[4] = target: T2, Sodium-dependent serotonin transporter; assay: Tested for the binding affinity towards Serotonin transporter in rat midbrain tissue by displacing [3H]paroxetine radioligand; format: tissue-based; in short: as §2
[5] = target: T1, Norepinephrine transporter; assay: 50% Inhibition against Norepinephrine transporter in rat cerebral cortex by displacing [3H]nisoxetine radioligand; format: tissue-based; in short: as §1

Chain of Sodium-dependent dopamine transporter (P23977 whole entry): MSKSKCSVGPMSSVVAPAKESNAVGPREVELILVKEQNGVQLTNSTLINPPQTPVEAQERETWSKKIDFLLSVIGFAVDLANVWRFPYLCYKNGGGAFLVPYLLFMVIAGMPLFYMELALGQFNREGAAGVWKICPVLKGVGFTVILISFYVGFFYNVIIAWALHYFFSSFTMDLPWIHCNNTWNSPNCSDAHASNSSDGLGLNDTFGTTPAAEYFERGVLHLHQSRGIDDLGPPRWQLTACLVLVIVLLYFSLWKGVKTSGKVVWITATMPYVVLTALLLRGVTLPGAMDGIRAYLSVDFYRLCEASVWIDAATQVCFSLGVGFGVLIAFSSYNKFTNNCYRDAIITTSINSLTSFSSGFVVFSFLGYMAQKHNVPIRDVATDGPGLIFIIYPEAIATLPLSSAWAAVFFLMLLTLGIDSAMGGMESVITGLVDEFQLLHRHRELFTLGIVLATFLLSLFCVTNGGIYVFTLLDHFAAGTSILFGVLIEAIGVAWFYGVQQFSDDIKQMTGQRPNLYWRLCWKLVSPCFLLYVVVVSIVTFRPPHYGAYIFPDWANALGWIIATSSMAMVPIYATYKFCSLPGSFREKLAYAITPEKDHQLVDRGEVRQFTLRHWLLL
T2 sequence (P31652 whole entry): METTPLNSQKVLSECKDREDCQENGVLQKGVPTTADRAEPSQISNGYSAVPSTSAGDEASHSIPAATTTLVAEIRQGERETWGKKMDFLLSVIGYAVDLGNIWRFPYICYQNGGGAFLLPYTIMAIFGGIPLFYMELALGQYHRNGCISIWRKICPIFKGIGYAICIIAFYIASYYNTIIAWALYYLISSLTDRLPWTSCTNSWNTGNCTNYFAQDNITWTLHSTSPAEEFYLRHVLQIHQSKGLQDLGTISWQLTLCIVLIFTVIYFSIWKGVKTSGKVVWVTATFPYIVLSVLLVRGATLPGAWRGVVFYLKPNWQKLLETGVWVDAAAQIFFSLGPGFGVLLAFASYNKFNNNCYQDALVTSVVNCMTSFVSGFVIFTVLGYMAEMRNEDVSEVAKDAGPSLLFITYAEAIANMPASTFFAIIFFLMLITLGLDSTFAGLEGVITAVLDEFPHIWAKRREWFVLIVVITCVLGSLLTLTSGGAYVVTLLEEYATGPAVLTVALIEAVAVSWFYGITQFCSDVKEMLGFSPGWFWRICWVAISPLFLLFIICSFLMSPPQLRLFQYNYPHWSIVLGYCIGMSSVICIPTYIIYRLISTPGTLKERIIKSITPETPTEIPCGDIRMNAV
T1 sequence (Q9WTR4 whole entry): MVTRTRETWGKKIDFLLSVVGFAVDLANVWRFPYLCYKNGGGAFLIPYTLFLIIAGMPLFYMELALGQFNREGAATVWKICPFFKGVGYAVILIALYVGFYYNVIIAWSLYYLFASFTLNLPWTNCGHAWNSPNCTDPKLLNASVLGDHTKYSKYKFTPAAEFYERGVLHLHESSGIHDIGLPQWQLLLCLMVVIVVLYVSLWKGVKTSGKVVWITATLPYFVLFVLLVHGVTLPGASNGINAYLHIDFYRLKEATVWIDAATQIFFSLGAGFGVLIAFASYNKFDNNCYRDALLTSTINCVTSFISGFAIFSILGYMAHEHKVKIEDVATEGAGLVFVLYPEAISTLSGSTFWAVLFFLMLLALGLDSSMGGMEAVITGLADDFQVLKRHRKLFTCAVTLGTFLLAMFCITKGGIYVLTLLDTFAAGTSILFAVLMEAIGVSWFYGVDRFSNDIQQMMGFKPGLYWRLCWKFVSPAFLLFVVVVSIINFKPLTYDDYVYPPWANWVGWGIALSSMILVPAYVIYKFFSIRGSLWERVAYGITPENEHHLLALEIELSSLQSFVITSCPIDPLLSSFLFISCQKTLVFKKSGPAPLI

`COC(=O)C1[C@@H](c2ccc(CCCc3ccccc3)cc2)CC2CC[C@H]1N2C` (stereo partly specified) showed an IC50 [1] of 351 nM, a Ki [2] of 8500 nM and an IC50 [3] of 1240 nM. The Ki [4] was 113 nM and the IC50 [5] was 14200 nM.
`C=Cc1ccc([C@H]2CC3CC[C@H](C2C(=O)OC)N3C)cc1` (stereo partly specified) was tested, and the IC50 [1] was 1.24 nM, the Ki [2] was 47 nM and the IC50 [3] was 9.5 nM. The Ki [4] was 0.86 nM and the IC50 [5] was 78 nM.
`COC(=O)[C@@H]1C2CC[C@H](C[C@@H]1c1ccccc1)N2C` gave a Ki [2] of 55 nM.
Compound `CC#Cc1ccc([C@H]2CC3CC[C@H](C2C(=O)OC)N3C)cc1` (stereo partly specified) has an IC50 [1] of 2.37 nM, a Ki [2] of 494 nM and an IC50 [3] of 15.7 nM. For the same compound, the Ki [4] was 1.43 nM and the IC50 [5] was 820 nM.
Work on `COC(=O)C1[C@@H](c2ccc(C#Cc3ccccc3)cc2)CC2CC[C@H]1N2C` (stereo partly specified) yielded an IC50 [1] of 3.7 nM, a Ki [2] of 209 nM and an IC50 [3] of 46.8 nM. It also gave a Ki [4] of 4.3 nM and an IC50 [5] of 347 nM.
`COC(=O)C1[C@@H](c2ccc(CCc3ccccc3)cc2)CC2CC[C@H]1N2C` (stereo partly specified) gave an IC50 [1] of 5.14 nM, a Ki [2] of 6.5 nM and an IC50 [3] of 234 nM. The Ki [4] was 21.3 nM and the IC50 [5] was 10.8 nM.
Compound `CCc1ccc([C@H]2C[C@H]3CCC(C2C(=O)OC)N3C)cc1` (stereo partly specified) has a Ki [2] of 2360 nM and a Ki [4] of 2.58 nM.
Work on `COC(=O)C1=C(c2ccc3ccccc3c2)CC2CCC1N2C` (stereo unspecified) yielded an IC50 [1] of 5.17 nM, a Ki [2] of 224 nM and an IC50 [3] of 345 nM. For the same compound, the Ki [4] was 31.4 nM and the IC50 [5] was 372 nM.
Work on `COC(=O)C1[C@@H](c2ccc3ccccc3c2)CC2CC[C@H]1N2C` (stereo partly specified) yielded an IC50 [1] of 0.51 nM, a Ki [2] of 12.7 nM and an IC50 [3] of 0.8 nM. For the same compound, the Ki [4] was 0.07 nM and the IC50 [5] was 21.1 nM.
Compound `COC(=O)C1[C@@H](c2ccc(CCCCc3ccccc3)cc2)CC2CC[C@H]1N2C` (stereo partly specified) has an IC50 [1] of 228 nM, a Ki [2] of 1390 nM and an IC50 [3] of 4820 nM. For the same compound, the Ki [4] was 439 nM and the IC50 [5] was 2310 nM.
In the case of `COC(=O)C1[C@@H](c2ccc(/C=C/Cc3ccccc3)cc2)CC2CC[C@H]1N2C` (stereo partly specified), the IC50 [1] is reported as 15.8 nM, the Ki [2] is reported as 759 nM and the IC50 [3] is reported as 781 nM. It also gave a Ki [4] of 71 nM and an IC50 [5] of 1250 nM.
For `COC(=O)C1[C@@H](c2ccc(/C=C/c3ccccc3)cc2)CC2CC[C@H]1N2C` (stereo partly specified), the IC50 [1] was 3.09 nM, the Ki [2] was 1180 nM and the IC50 [3] was 335 nM. The Ki [4] was 30.5 nM and the IC50 [5] was 1960 nM.
`CCCc1ccc([C@H]2CC3CC[C@H](C2C(=O)OC)N3C)cc1` (stereo partly specified) was tested, and the IC50 [1] was 68.5 nM, the Ki [2] was 2360 nM and the IC50 [3] was 70.4 nM. For the same compound, the Ki [4] was 6.4 nM and the IC50 [5] was 3920 nM.
Work on `COC(=O)C1[C@@H](c2ccc(C#CCc3ccccc3)cc2)CC2CC[C@H]1N2C` (stereo partly specified) yielded an IC50 [1] of 1.82 nM, a Ki [2] of 16.5 nM and an IC50 [3] of 13.1 nM. For the same compound, the Ki [4] was 1.19 nM and the IC50 [5] was 27.4 nM.
For `COC(=O)C1C2CC[C@H](C[C@H]1c1ccc(C)cc1)N2C` (stereo partly specified), the Ki [2] was 36 nM and the IC50 [5] was 60 nM.
Work on `C#Cc1ccc([C@H]2CC3CC[C@H](C2C(=O)OC)N3C)cc1` (stereo partly specified) yielded an IC50 [1] of 1.2 nM, a Ki [2] of 50.1 nM and an IC50 [3] of 4.4 nM. For the same compound, the Ki [4] was 0.4 nM and the IC50 [5] was 83.2 nM.
With `C=C(c1ccccc1)c1ccc([C@H]2CC3CC[C@H](C2C(=O)OC)N3C)cc1` (stereo partly specified) the IC50 [1] was 474 nM, the Ki [2] was 4260 nM and the IC50 [3] was 2710 nM. It also gave a Ki [4] of 246 nM and an IC50 [5] of 7060 nM.
With `COC(=O)C1[C@@H](c2ccc(C#CCCCCO)cc2)CC2CC[C@H]1N2C` (stereo partly specified) the IC50 [1] was 57 nM, the Ki [2] was 5720 nM and the IC50 [3] was 828 nM. It also gave a Ki [4] of 75 nM and an IC50 [5] of 9500 nM.
For `COC(=O)C1[C@@H](c2ccc(/C=C\c3ccccc3)cc2)CC2CC[C@H]1N2C` (stereo partly specified), the IC50 [1] was 11.7 nM.
Work on `C/C=C\c1ccc([C@H]2CC3CC[C@H](C2C(=O)OC)N3C)cc1` (stereo partly specified) yielded an IC50 [1] of 5.29 nM, a Ki [2] of 958 nM and an IC50 [3] of 11.4 nM. The Ki [4] was 1.04 nM and the IC50 [5] was 1590 nM.
With `COC(=O)C1[C@@H](c2ccc(-c3ccccc3)cc2)CC2CC[C@H]1N2C` (stereo partly specified) the IC50 [1] was 15.6 nM, the Ki [2] was 892 nM and the IC50 [3] was 95.8 nM. The Ki [4] was 8.7 nM and the IC50 [5] was 1480 nM.
`COC(=O)C1[C@@H](c2ccc(Cc3ccccc3)cc2)CC2CC[C@H]1N2C` (stereo partly specified) showed an IC50 [1] of 526 nM, a Ki [2] of 606 nM and an IC50 [3] of 7240 nM. For the same compound, the Ki [4] was 658 nM and the IC50 [5] was 6670 nM.
`COC(=O)C1C(c2ccc3ccccc3c2)CC2CC[C@H]1N2C` (stereo partly specified) was tested, and the IC50 [1] was 1.1 nM, the Ki [2] was 42.3 nM and the IC50 [3] was 11.4 nM. The Ki [4] was 1.05 nM and the IC50 [5] was 70.2 nM.
With `COC(=O)C1[C@@H](c2ccc(C#CCCCc3ccccc3)cc2)CC2CC[C@H]1N2C` (stereo partly specified) the IC50 [1] was 300 nM, the Ki [2] was 2680 nM and the IC50 [3] was 1340 nM. For the same compound, the Ki [4] was 122 nM and the IC50 [5] was 4450 nM.
In the case of `COC(=O)C1[C@@H](c2ccc(C#CCCc3ccccc3)cc2)CC2CC[C@H]1N2C` (stereo partly specified), the IC50 [1] is reported as 6.28 nM, the Ki [2] is reported as 885 nM and the IC50 [3] is reported as 2180 nM. It also gave a Ki [4] of 198 nM and an IC50 [5] of 1470 nM.
